# Tn6 DDE FP: inhibitors of Tn6 peptide binding to human fibrin DD(E); inhibition, % at 8.3 µM; 370,000 compounds, 0.21% hits; P02675; Fibrin DD(E) TRITC-Tn6 fluorescence polarization displacement;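 active = inhibition above a per-campaign cutoff: mean of compounds within control limits plus 3 SD, cut at about 15% in these data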;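 also: 0% = median of all compound wells on the plate and 100% = blocking peptide control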
# PLC-gamma1 inh: inhibitors of human phospholipase C gamma1. purified PLC-gamma1, fluorogenic substrate, fluorescence. 370,000 compounds, 0.84% hits. P19174. inhibition, % at 12.2 µM. AID 720700; in the data active = inhibition above about 9.5%
# PLC-beta3 inh: PLC-beta3 (human) inhibition, primary screen; Q01970; Purified PLC-beta3, fluorogenic substrate, fluorescence; inhibition, % at 12.2 µM; 370,000 compounds, 0.18% hits; in the data active = inhibition above about 11%;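 also: 0% = median of compound wells on plate and 100% = full blocker control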
# KLK7 zymogen act: activates the human kallikrein-7 zymogen | P49862 | purified proKLK7, EDANS-DABCYL substrate fluorescence; 100% is mature enzyme control, 0% vehicle | activation, % at 7 µM | 370,000 compounds, 0.9% hits | AID 652039;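 active = activation above the mean of all tested compounds plus 3 SD, computed per campaign excluding outliers beyond control limits, cut at about 13% in these data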
# Tn7 DDE FP: DD(E)-Tn7 binding inhibition, primary FP screen; P02675; FP displacement of FITC-Tn7 peptide from fibrin DD(E); 0% = median of compound wells per plate; inhibition, % at 8.3 µM; 370,000 compounds, 0.13% hits; AID 720508;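 active = inhibition above the mean of compounds falling within the control limits plus 3 SD of them, cut at about 14% in these data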;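 also: 0% = plate median of compound wells and 100% = 10 µM Aha-Tn7 peptide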
#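 Measure: % inhibition scaled between sample-field median and high-control FP; Test system: human fibrin DD(E); Quantity: 2 µM final DD(E) protein; Doses: one dose, 8.3 µM nominal; Schedule: compound with protein 10 min, then 3 h after probe, room temperature; Detection: fluorescence polarization; Medium: Tris buffer with calcium and detergent, pH 7.8.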
# CendR NRP1 mod: NRP-1/CendR interaction modulation; FAM-RPARPAR peptide binding to NRP-1, fluorescence polarization; inhibition, % at 25 µM; AID 602438; 360,000 compounds, 0.85% hits;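 active = inhibition or corrected inhibition above about 18%, plus a signal ratio from 0.5 to 1.5, limit read from the data, passing the limit was not always enough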
# KLK7 act conf: confirmation of human kallikrein-7 zymogen activators | activation, % at 7 µM | shares compounds with KLK7 zymogen act | purified proKLK7, EDANS-DABCYL substrate fluorescence; scaled: vehicle 0, mature enzyme 100 | AID 686949 | 3,200 compounds, 68% hits;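 active = activation, as change over the incubation, above the mean of all tested compounds plus 3 SD, cut at about 13% in these data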
# EDANS-DABCYL int: optically interferes with EDANS-DABCYL signal, flagging KLK7 hits | shares compounds with KLK7 zymogen act | EDANS-DABCYL substrate fluorescence interference, no enzyme, 4 h; solvent 0%, active enzyme control 100% | activation, % at 7 µM | 3,200 compounds, 80% hits | AID 686952;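 active = activation above the all-compound mean plus 3 SD, ignoring values outside control-based bounds, cut at about 4.8% in these data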;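 also: value is the 4 h activation minus the activation read at time zero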
# Active calls of the source: *; i = inactive; nt = no result shown; ! = not active in a repeat. A selection: hits, their analogues and other compounds. The true share with any hit is near 3%.
SMILES,Tn6 DDE FP,PLC-gamma1 inh,PLC-beta3 inh,KLK7 zymogen act,Tn7 DDE FP,CendR NRP1 mod,KLK7 act conf,EDANS-DABCYL int
COCCCN1C(=O)[C@H](CC(=O)NCc2ccccc2)[C@]2(C(=O)OC)CCCCC=C12,-2.3,7.3,0.5,0.1,2.2,nt,nt,nt
COc1ccc(-c2c(Cc3ccccc3)nc(NC(=O)c3ccccc3F)n2C)cc1,-2.8,-2.2,-6.1,0.2,2.8,nt,nt,nt
CCCC1NC(C(=O)O)Cc2c1[nH]c1ccccc21 (stereo unspecified),-2.5,-217.3,-234.9,13.1*,-2.4,-5.5,8.2,7.6*
CCN(C(=O)c1cc2c(=O)n3ccccc3nc2n1C)C1CCCCC1,-0.9,i,i,66.8*,-1.2,5.2,65.8*,80.3*
C=CCOc1c2ccc(C(=O)NCc3ccccc3OC)cc2nn1C,-4.3,-456.7,i,14.0*,0.8,11.7,10.6,14.6*
CCN(CC)CCCNC(=O)c1cn(C(C)c2ccccc2)nn1 (stereo unspecified),7.2,-2.6,0.5,0.1,2.0,nt,nt,nt
COCCOC(=O)c1c(N)n(CCCN2CCOCC2)c2nc3ccccc3nc12,-0.2,i,i,46.0*,5.6,3.3,75.4*,79.2*
COCCN1CCn2c(nc3cc(NC(=O)NC4CCCCC4)ccc32)C1,5.6,i,i,15.5*,-3.5,-4.1,-21.6,-14.1
CCNC(=S)NNC(=O)c1ccccc1Cl,-1.7,1.1,1.6,0.1,-8.6,-8.1,nt,nt
N#CC1=C(N)Oc2cc(N)ccc2C1c1ccsc1 (stereo unspecified),7.5,-5.0,-6.5,-0.2,6.9,-13.5,nt,nt
CCc1cc(=O)oc2c(C)c(O)c(CN(C)C)cc12,-0.2,i,i,64.8*,8.2,-1.6,57.8*,67.0*
CCC1(O)C(=O)OCc2c1cc1n(c2=O)Cc2cc3c(N)cccc3nc2-1 (stereo unspecified),-0.3,-29.4,-39.2,23.5*,-11.2,12.3,64.3*,66.7*
CN(C(=O)C(C)(C)C)[C@H]1C[C@H]2c3[nH]c4ccccc4c3CCN2C(=O)[C@H]1CO,0.8,-496.5,i,27.1*,2.4,6.6,9.0,9.6*
CCN(C(=O)C1CCCN(c2nnc(-n3cccc3)s2)C1)c1ccccc1C (stereo unspecified),-3.7,5.8,3.4,-0.3,-12.6,nt,nt,nt
CCOC(=O)CC[C@@]1(C(=O)OCC)C[C@@H](CC(=O)NCc2cccs2)C(=O)N2CCCC=C21,-5.3,-1.1,-0.3,0.0,-0.7,nt,nt,nt
COc1ccc(C2Nc3ccccc3C(=O)N2NS(C)(=O)=O)cc1 (stereo unspecified),-5.7,-253.8,-303.6,61.3*,-0.7,16.8,11.4,10.6*
CCCc1nc2sc3c(c2c(=O)n1N)CCC3,-8.9,0.8,1.5,-0.5,-7.6,7.2,nt,nt
CCn1cc(-c2ccnc3cc(C(=O)O)nn23)c(C)n1,4.4,i,i,27.4*,0.1,31.7*,73.0*,75.2*
COc1ccc(-c2cc(C(F)(F)F)n3nc(N)nc3n2)cc1,nt,nt,nt,nt,nt,-5.5,nt,nt
CC(C)Cn1c(N)c(C(=O)NCCN2CCOCC2)c2nc3ccccc3nc21,0.0,i,-491.4,56.5*,-12.5,-5.1,-93.3,-107.8
O=c1c2cc(N3CCOCC3)ccc2[nH]c(=S)n1CC1CCCO1 (stereo unspecified),6.4,i,i,31.8*,2.5,-6.2,-16.4,4.7*
CNc1ccccc1/C(O)=C(\C#N)C(=O)NCc1cccs1,-7.2,-7.8,-7.0,0.3,2.3,nt,nt,nt
COc1ccc(-c2c(C)oc3c(CN4CCOCC4)c(O)ccc3c2=O)cc1OC,-3.6,-195.2,-262.1,12.0,3.6,-1.8,nt,nt
Cn1c(SCC(=O)Nc2ccc(NC(=O)c3cccs3)cc2)nnc1-c1ccncc1,-10.4,3.6,5.3,51.2*,-5.2,-7.0,1.2,0.1
